Source: ChEMBL document CHEMBL4699541, “Fragment based drug design and diversity-oriented synthesis of carboxylic acid isosteres” (Bioorg Med Chem, 2020)
Blank lines part the entries; values can stand above or below the compound they belong to.

Experiments:
Assay type in all cases: physicochemical
[1] = Distribution coefficient, logD of compound at pH 3 by Sirius T3 apparatus based potentiometric titration analysis; details: octanol/water
[2] = Dissociation constant, pKa of compound in DMSO by Sirius T3 apparatus based potentiometric titration analysis
[3] = Octanol/water partition coefficient, logP of compound by Sirius T3 apparatus based potentiometric titration analysis
Outline: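 Measured by potentiometric (pH-metric) titration in an immiscible octanol–water biphasic system on a Sirius T3. Run at 25 °C at constant ionic strength (0.15 M KCl), using the pKa values determined earlier on the same instrument. Samples came from 50 mM DMSO stocks.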

[4] = Distribution coefficient, logD of compound at pH 8 by Sirius T3 apparatus based potentiometric titration analysis; details: octanol/water
[5] = Dissociation constant, pKa of compound in water by Sirius T3 apparatus based potentiometric titration analysis
[6] = Dissociation constant, pKa of compound measured under acidic conditions by Sirius T3 apparatus based potentiometric titration analysis

Structure (SMILES): Cc1cccc(Cc2nsc(O)n2)c1
logD [1]: 2.02
pKa [2]: 6.35
logP [3]: 2.15
logD [4]: 0.42

Structure (SMILES): Cc1cccc(CC(=O)NS(C)(=O)=O)c1
logD [1]: 0.44
pKa [2]: 4.63
logP [3]: 0.97
logD [4]: -1.58

Structure (SMILES): Cc1cccc(CC(N)=O)c1
pKa [5]: > 12

Structure (SMILES): Cc1cccc(-c2nnn[nH]2)c1
logD [1]: 1.1
pKa [2]: 4.07
logP [3]: 1.75
logD [4]: -0.95

Structure (SMILES): Cc1cccc(C/C(N)=N/O)c1
pKa [6]: 5.27
pKa [5]: > 12

Structure (SMILES): Cc1cccc(C2=C(O)COC2=O)c1
logD [1]: 1.26
pKa [2]: 2.95
logP [3]: 2.32
logD [4]: -0.87

Structure (SMILES): Cc1cccc(C(=O)O)c1
pKa [5]: 3.99

Structure (SMILES): Cc1cccc(C(N)=O)c1
pKa [5]: > 12

Structure (SMILES): Cc1cccc(CC(=O)O)c1
logD [1]: 1.35
logP [3]: 1.98
logD [4]: -0.7
pKa [5]: 4.13

Structure (SMILES): Cc1cccc(Cc2nnn[nH]2)c1
logD [1]: 1.07
pKa [2]: 4.73
logP [3]: 1.51
logD [4]: -0.96

Structure (SMILES): Cc1cccc(/C(N)=N/O)c1
pKa [6]: 4.97
pKa [5]: > 12

Now from value to compound:

logD [1]: 1.44
pKa [2]: 2.64
logP [3]: 2.65
logD [4]: -0.7
Structure (SMILES): Cc1cccc(-c2noc(S)n2)c1

logD [1]: 0.8
logP [3]: 1.14
logD [4]: -1.11
pKa [5]: 5.12
Structure (SMILES): Cc1cccc(-c2noc(O)n2)c1

logD [1]: 2.04
pKa [2]: 5.99
logP [3]: 2.22
logD [4]: 0.34
Structure (SMILES): Cc1cccc(-c2nsc(O)n2)c1

logD [1]: 1.42
pKa [2]: 3.19
logP [3]: 2.39
logD [4]: -0.7
Structure (SMILES): Cc1cccc(Cc2noc(S)n2)c1

logD [1]: 1.39
logP [3]: 1.63
logD [4]: -0.42
pKa [5]: 5.59
Structure (SMILES): Cc1cccc(Cc2noc(O)n2)c1
